According to PMC3880595 (Journal of medicinal chemistry, 2013):
Like-named read-outs stand apart in the source and are kept apart here. Positions of bridges follow the written chain, without caps; N, C: chain ends. Non-standard residues stand in square brackets, D forms with d. Residues, ends and D or L forms follow the SMILES beside them. Nle = CCCC[C@H](N)C(=O)O

Tests used:
RP-HPLC capacity factor = type: physicochemical; conditions: chromatographic, Grace Vydac C-18, 20-min gradient of 16-26% acetonitrile in 20 mM HCl, 1 mL/min
MC1 receptor [1] = target: T1, MC1 receptor (Mus musculus, UniProt Q01727); assay: In vitro competitive binding assay against ^125I-; parameters: species or system murine
Summary of the method: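 B16/F1 cells seeded at 2.5 × 10^5/well, grown overnight at 37 °C, then washed with binding medium (MEM, 25 mM HEPES pH 7.4, 0.2% BSA, 0.3 mM 1,10-phenanthroline). Incubated 2 h at 25 °C with ~30,000 cpm 125I-(Tyr2)-NDP-MSH plus test peptide at 10^-13 to 10^-6 M. Rinsed twice with ice-cold 0.2% BSA/0.01 M PBS (pH 7.4), lysed 5 min in 1 M NaOH, gamma-counted. Run in triplicate.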

MC1 receptor [2] = target: T1, MC1 receptor; conditions: read-out: MC1 receptor binding affinity; B16/F1 cells; cited from earlier work

T1 sequence (Q01727 whole entry): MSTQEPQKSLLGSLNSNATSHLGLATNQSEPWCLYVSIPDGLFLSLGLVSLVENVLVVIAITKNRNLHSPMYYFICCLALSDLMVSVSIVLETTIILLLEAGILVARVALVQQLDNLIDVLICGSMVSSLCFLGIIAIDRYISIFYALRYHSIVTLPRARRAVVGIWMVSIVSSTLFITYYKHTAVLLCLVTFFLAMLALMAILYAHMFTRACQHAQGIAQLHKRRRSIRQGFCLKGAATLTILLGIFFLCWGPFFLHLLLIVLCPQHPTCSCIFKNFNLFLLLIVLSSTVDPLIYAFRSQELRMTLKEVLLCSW

| Compound | Capacity factor (k') (RP-HPLC capacity factor) | IC50 (MC1 receptor [1]) | IC50 (MC1 receptor [2]) |
| --- | --- | --- | --- |
| CC(C)[C@H](NC(=O)[C@@H]1CCCN1C(=O)[C@H](CCCNC(=N)N)NC(=O)[C@H](CS)NC(=O)[C@H](Cc1c[nH]c2ccccc12)NC(=O)[C@H](CCCNC(=N)N)NC(=O)[C@@H](Cc1ccccc1)NC(=O)[C@H](Cc1c[nH]cn1)NC(=O)[C@H](CCC(=O)O)NC(=O)[C@H](CS)NC(=O)[C@H](CS)NC(=O)[C@H](CCCCN)NC(=O)[C@@H]1CC(=O)N[C@@H](CCCNC(=N)N)C(=O)N[C@@H](Cc2ccccc2)C(=O)N[C@@H](CC(=O)O)C(=O)N[C@H](Cc2ccc(O)cc2)C(=O)N1)C(N)=O [RFD-Lys-(Arg^11)CCMSH] (RFD[dY]DKCCEH[dF]RWCRPV-NH2; lactam N-5) | 3.77 | 0.82 ± 0.06 nM |  |
| CCCC[C@@H]1NC(=O)[C@H](CCCNC(=N)N)NC(=O)C[C@@H](C(=O)N[C@@H](CCCCN)C(=O)N[C@@H](CS)C(=O)N[C@@H](CS)C(=O)N[C@@H](CCC(=O)O)C(=O)N[C@@H](Cc2c[nH]cn2)C(=O)N[C@H](Cc2ccccc2)C(=O)N[C@@H](CCCNC(=N)N)C(=O)N[C@@H](Cc2c[nH]c3ccccc23)C(=O)N[C@@H](CS)C(=O)N[C@@H](CCCNC(=N)N)C(=O)N2CCC[C@H]2C(=O)N[C@H](C(N)=O)C(C)C)NC(=O)[C@@H](Cc2ccc(O)cc2)NC(=O)[C@H](CC(=O)O)NC1=O [RNleD-Lys-(Arg^11)CCMSH] (R[Nle]D[dY]DKCCEH[dF]RWCRPV-NH2; lactam N-5) | 4.36 | 2.99 ± 0.26 nM |  |
| CC(C)[C@H](NC(=O)[C@@H]1CCCN1C(=O)[C@H](CCCNC(=N)N)NC(=O)[C@H](CS)NC(=O)[C@H](Cc1c[nH]c2ccccc12)NC(=O)[C@H](CCCNC(=N)N)NC(=O)[C@@H](Cc1ccccc1)NC(=O)[C@H](Cc1c[nH]cn1)NC(=O)[C@H](CCC(=O)O)NC(=O)[C@H](CS)NC(=O)[C@H](CS)NC(=O)[C@H](CCCCN)NC(=O)[C@@H]1CC(=O)N[C@@H](CCCNC(=N)N)C(=O)N[C@@H](CO)C(=O)N[C@@H](CC(=O)O)C(=O)N[C@H](Cc2ccc(O)cc2)C(=O)N1)C(N)=O [RSD-Lys-(Arg^11)CCMSH, c[Arg-Ser-Asp-DTyr-Asp]-Lys-Cys-Cys-Glu-His-DPhe-Arg-Trp-Cys-Arg-Pro-Val-NH2] (RSD[dY]DKCCEH[dF]RWCRPV-NH2; lactam N-5) | 2.19 | 1.3 ± 0.36 nM |  |
| CC(C)[C@H](NC(=O)[C@@H]1CCCN1C(=O)[C@H](CCCNC(=N)N)NC(=O)[C@H](CS)NC(=O)[C@H](Cc1c[nH]c2ccccc12)NC(=O)[C@H](CCCNC(=N)N)NC(=O)[C@@H](Cc1ccccc1)NC(=O)[C@H](Cc1c[nH]cn1)NC(=O)[C@H](CCC(=O)O)NC(=O)[C@H](CS)NC(=O)[C@H](CS)NC(=O)[C@H](CCCCN)NC(=O)[C@@H]1CC(=O)N[C@@H](CCCNC(=N)N)C(=O)N[C@H](Cc2ccccc2)C(=O)N[C@@H](CC(=O)O)C(=O)N[C@H](Cc2ccc(O)cc2)C(=O)N1)C(N)=O [RfD-Lys-(Arg^11)CCMSH] (R[dF]D[dY]DKCCEH[dF]RWCRPV-NH2; lactam N-5) |  | 1.35 ± 0.08 nM |  |
| RGD-Lys-(Arg^11)CCMSH: cyclic RGD motif {Arg-Gly-Asp-DTyr-Asp} attached to [Cys^3,4,10, D-Phe^7, Arg^11]α-MSH3-13 peptide via a lysine linker (RGDYDKCCEHFRWCRPV; lactam cycle c[Arg1-Gly-Asp-dTyr-Asp5]; (Arg1 alpha-amine to Asp5 side-chain carboxyl); D-Tyr4; D-Phe11; C-terminal amide; Lys6 linker) |  |  | 2.1 nM |
